Measured values: ChEMBL document CHEMBL1157634, “Differential binding of phenothiazine urea derivatives to wild-type human cholinesterases and butyrylcholinesterase mutants” (Bioorg Med Chem, 2010)
Active and inactive are the calls of the source. No cut-off for these calls is given here.

Legend:
[1] = biological target: T1, Cholinesterase (Homo sapiens, UniProt P06276); assay: Inhibition of human plasma BuChE by modified Ellman's spectrophotometric method; format: cell-free
Method in brief: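 Purified human plasma BuChE (~0.05 units in 0.1% gelatin) in DTNB buffer at pH 8.0, 23 °C, read at 412 nm. Inhibitors first screened in 1:10 serial dilutions in 50% acetonitrile. Lineweaver–Burk plots used butyrylthiocholine 3 × 10^-5–1.6 × 10^-4 M without inhibitor and at two inhibitor concentrations. Ki taken as the x-intercept of the slope replot. Runs generally at least in triplicate and averaged.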

[2] = biological target: T2, Acetylcholinesterase (Homo sapiens, UniProt P22303); assay: Inhibition of human recombinant AChE by modified Ellman's spectrophotometric method
T2 sequence (P22303 whole entry): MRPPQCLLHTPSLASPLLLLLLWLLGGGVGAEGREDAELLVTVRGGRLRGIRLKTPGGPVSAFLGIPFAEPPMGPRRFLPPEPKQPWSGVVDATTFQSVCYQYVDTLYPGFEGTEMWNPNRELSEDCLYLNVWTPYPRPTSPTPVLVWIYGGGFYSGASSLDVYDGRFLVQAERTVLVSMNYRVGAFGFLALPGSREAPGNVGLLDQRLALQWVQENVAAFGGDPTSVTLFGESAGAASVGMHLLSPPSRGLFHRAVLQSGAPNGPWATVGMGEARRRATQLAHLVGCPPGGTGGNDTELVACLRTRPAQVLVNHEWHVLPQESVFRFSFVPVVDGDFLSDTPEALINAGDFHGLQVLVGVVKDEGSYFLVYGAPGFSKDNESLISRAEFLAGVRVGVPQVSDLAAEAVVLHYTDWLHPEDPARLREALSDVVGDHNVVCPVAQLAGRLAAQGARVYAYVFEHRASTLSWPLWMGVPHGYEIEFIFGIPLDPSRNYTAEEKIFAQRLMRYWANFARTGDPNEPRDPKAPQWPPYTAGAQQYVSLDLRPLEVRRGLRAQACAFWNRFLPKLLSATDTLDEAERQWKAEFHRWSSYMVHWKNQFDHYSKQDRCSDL

[3] = species on record: Homo sapiens; assay: Inhibition of human BuChE D70G mutant at 50 nM by modified Ellman's spectrophotometric method
Method in brief: (§1)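 Recombinant human BuChE mutants (D70G, F329A, Y332A), with wild-type BuChE for comparison, tested by modified Ellman assay. Buffered DTNB (usually pH 8.0), 23 °C, single butyrylthiocholine concentration of 1.6 × 10^-4 M final. Inhibitor added in 50% aqueous acetonitrile (final 1.67% v/v). Rate read at 412 nm every 5 s for 1 min.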

[4] = species on record: Homo sapiens; assay: Inhibition of human BuChE Y332A mutant assessed as residual activity at 500 nM by modified Ellman's spectrophotometric method relative to control; method in brief: as §1
[5] = species on record: Homo sapiens; assay: Inhibition of human BuChE F329A mutant at 500 nM by modified Ellman's spectrophotometric method; method in brief: as §1
[6] = biological target: T2, Acetylcholinesterase; assay: Inhibition of human AChE at 1.8 uM by Michaelis-Menten analysis in presence of 10 mM acetylthiocholine as substrate
Method in brief: (§2)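 Purified recombinant human AChE (~0.03 units in 0.1% aqueous gelatin) in buffered DTNB (usually pH 8.0) at 23 °C. Fixed enzyme and inhibitor concentrations across acetylthiocholine 0.039–40 mM. Inhibitor added in 50% aqueous acetonitrile (final 1.67% v/v). Hydrolysis rate (ΔA/min) read at 412 nm every 5 s for 1 min. Michaelis–Menten plots of rate versus substrate concentration.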

[7] = biological target: T2, Acetylcholinesterase; assay: Inhibition of human AChE at 1.8 uM by Michaelis-Menten analysis in presence of 20 mM acetylthiocholine as substrate; method in brief: as §2
[8] = biological target: T1, Cholinesterase; settings: 50 nM
[9] = biological target: T1, Cholinesterase; settings: 500 nM
[10] = biological target: T1, Cholinesterase; settings: 1.8 uM
[11] = biological target: T1, Cholinesterase; settings: 1.8 uM; remark: listed apart in the source

T1 sequence (P06276 whole entry): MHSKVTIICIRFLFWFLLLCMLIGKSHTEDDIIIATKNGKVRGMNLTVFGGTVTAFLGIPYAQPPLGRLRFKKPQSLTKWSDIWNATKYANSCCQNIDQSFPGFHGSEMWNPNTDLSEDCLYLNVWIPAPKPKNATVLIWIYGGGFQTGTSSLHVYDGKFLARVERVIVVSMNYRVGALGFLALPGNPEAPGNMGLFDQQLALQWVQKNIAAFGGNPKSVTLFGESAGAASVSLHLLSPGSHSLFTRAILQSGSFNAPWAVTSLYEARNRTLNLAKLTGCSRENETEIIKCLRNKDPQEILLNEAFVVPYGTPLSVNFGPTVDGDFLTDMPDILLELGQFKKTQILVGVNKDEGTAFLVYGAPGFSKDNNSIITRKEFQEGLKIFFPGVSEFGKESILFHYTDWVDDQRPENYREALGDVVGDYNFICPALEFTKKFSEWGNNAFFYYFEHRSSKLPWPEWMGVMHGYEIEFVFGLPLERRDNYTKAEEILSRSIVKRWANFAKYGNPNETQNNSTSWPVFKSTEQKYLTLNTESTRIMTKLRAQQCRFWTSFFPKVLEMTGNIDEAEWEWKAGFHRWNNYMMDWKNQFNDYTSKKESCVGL

| Compound | Ki [1] | Ki [2] | other results |
| --- | --- | --- | --- |
| CNC(=O)N1c2ccccc2Sc2ccccc21 | 18.3 µM | – | Ki ([2]; read-out: Ki): 9.36 µM |
| CN(CCCNC(=O)N1c2ccccc2Sc2ccccc21)c1ccccc1 | 0.25 µM | Not Active | – |
| CN1CCN(C(=O)N2c3ccccc3Sc3ccccc32)CC1 | 17.1 µM | Not Active | – |
| CCCNC(=O)N1c2ccccc2Sc2ccccc21 | 20.5 µM | Not Active | – |
| CCCCNC(=O)N1c2ccccc2Sc2ccccc21 | 24.7 µM | Not Active | – |
| O=C(NCc1cccc2ccccc12)N1c2ccccc2Sc2ccccc21 | 0.15 µM | Not Active | – |
| CCNC(=O)N1c2ccccc2Sc2ccccc21 | 35 µM | – | Ki ([2]; read-out: Ki): 1450 µM |
| COc1ccc(NC(=O)N2c3ccccc3Sc3ccccc32)cc1 | 9.63 µM | Not Active | – |
| CC(C)NC(=O)N1c2ccccc2Sc2ccccc21 | 3.41 µM | – | Ki ([2]; read-out: Ki): 691 µM |
| O=C(NC1CCCCC1)N1c2ccccc2Sc2ccccc21 | 2.81 µM | Not Active | – |
| O=C(NC1CCC1)N1c2ccccc2Sc2ccccc21 | 10 µM | Not Active | – |
| CCCN(CCC)C(=O)N1c2ccccc2Sc2ccccc21 | 0.43 µM | Not Active | – |
| CC(C)N(CCNC(=O)N1c2ccccc2Sc2ccccc21)C(C)C | 0.009 µM | – | Ki ([2]; read-out: Ki): 0.81 µM; inhibition [3]: inactive; Activity [4]: 50%; inhibition [5]: Active; inhibition [6]: Active; inhibition [7]: inactive; inhibition [8]: 50%; inhibition [9]: Active; inhibition [10]: Active; inhibition [11]: inactive |
| O=C(N1CCOCC1)N1c2ccccc2Sc2ccccc21 | 7.1 µM | Not Active | – |
| O=C(NCCN1CCCCC1)N1c2ccccc2Sc2ccccc21 | 0.02 µM | – | Ki ([2]; read-out: Ki): 0.62 µM |
| O=C(NCCN1CCOCC1)N1c2ccccc2Sc2ccccc21 | 6.91 µM | Not Active | – |
| Cc1ccc(NC(=O)N2c3ccccc3Sc3ccccc32)cc1 | 12.1 µM | Not Active | – |
| CCN(CC)CCNC(=O)N1c2ccccc2Sc2ccccc21 | 0.51 µM | – | Ki ([2]; read-out: Ki): 16.3 µM |
| O=C(Nc1ccc(Cl)cc1)N1c2ccccc2Sc2ccccc21 | 4.69 µM | Not Active | – |

| Compound | Ki [1] | Ki [2] | other results |
| --- | --- | --- | --- |
| CC(C)N(C(=O)N1c2ccccc2Sc2ccccc21)C(C)C | 0.18 µM | Not Active | – |
| O=C(NC1CCCC1)N1c2ccccc2Sc2ccccc21 | 2.99 µM | Not Active | – |
| O=C(Nc1ccccc1)N1c2ccccc2Sc2ccccc21 | 0.31 µM | Not Active | – |
| NC(=O)N1c2ccccc2Sc2ccccc21 | 90.8 µM | – | Ki ([2]; read-out: Ki): 89.3 µM |
| O=C(N1CCCC1)N1c2ccccc2Sc2ccccc21 | 0.56 µM | Not Active | – |
| O=C(NCCc1ccccc1)N1c2ccccc2Sc2ccccc21 | 0.19 µM | Not Active | – |
| O=C(NCc1ccccc1)N1c2ccccc2Sc2ccccc21 | 4.45 µM | Not Active | – |
| O=C(NCCCN1CCOCC1)N1c2ccccc2Sc2ccccc21 | 7.86 µM | Not Active | – |
| COCCNC(=O)N1c2ccccc2Sc2ccccc21 | 29.1 µM | Not Active | – |
| Cc1ccccc1NC(=O)N1c2ccccc2Sc2ccccc21 | 0.71 µM | Not Active | – |
| O=C(NC12CC3CC(CC(C3)C1)C2)N1c2ccccc2Sc2ccccc21 | 0.35 µM | Not Active | – |
| CN(C)C(=O)N1c2ccccc2Sc2ccccc21 | 9.2 µM | – | Ki ([2]; read-out: Ki): 400 µM |
| O=C(N1CCCCC1)N1c2ccccc2Sc2ccccc21 | 1.56 µM | Not Active | – |
| CCN(CC)C(=O)N1c2ccccc2Sc2ccccc21 | 1.05 µM | Not Active | – |
| CC(C)(C)NC(=O)N1c2ccccc2Sc2ccccc21 | 10.6 µM | Not Active | – |
| O=C(NC1CC1)N1c2ccccc2Sc2ccccc21 | 42.5 µM | Not Active | – |
| CC(C)(C)CNC(=O)N1c2ccccc2Sc2ccccc21 | 2.66 µM | Not Active | – |
| O=C(NCCN1CCCC1)N1c2ccccc2Sc2ccccc21 | 0.21 µM | – | Ki ([2]; read-out: Ki): 29.4 µM |
